In the library only some 3.8% were active in any assay of this set; here they are far more common.
Exocytosis inh = lytic granule exocytosis inhibition; 360,000 tested, 0.66% active; TALL-104 LAMP-1 surface exposure, flow cytometry; cells stimulated with thapsigargin and PMA; inhibition, % at 10 µM; AID 651702;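 active = inhibition above about 55%, limit read from the data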
T cell HTS = modulates CD8 T cell binding to vesicles; 2C CD8+ T cell-vesicle binding, flow cytometry; stronger effect = lower value; response (vesicle binding), % at 7 µM; 330,000 tested, 0.068% active; AID 2052;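 active = response, share of CD8 T cells binding vesicles, and their 90th percentile fluorescence all below set limits, cut at about 80% in these data, passing the limit was not always enough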;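 also: values below 100% mean blocked vesicle binding to the CD8+ T cells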
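Material: murine 2C transgenic CD8+ T lymphocytes / Also added: QL9-peptide-loaded Drosophila micro-vesicles bearing Ld, ICAM-1 and B7-1 / Schedule: binding step 1.5 h, 37 °C, antibody labelling 20 min, ice / Signal: flow cytometry, PE anti-B7-1 (FL2) versus Alexa647 anti-CD8 (FL8), PFA-fixed / Evaluation: percent CD8+ FL2 mean versus row control / Benchmarks: naked versus QL9-loaded vesicles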
rCAG binder = molecules binding r(CAG) RNA repeats | 370,000 tested, 1.3% active | inhibition, % at 3 µM | AID 651821 | r(CAG) RNA repeat, TO-PRO-1 dye displacement fluorescence;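 active = inhibition above the plate cutoff, the mean of all test compounds on that plate plus 3 SD, cut at about 35% in these data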;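 also: 0% = DMSO alone and 100% = 100 µM mitoxantrone as full dye displacement; higher means more dye released from RNA so lower well fluorescence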
MPTP block = blocks calcium-induced mitochondrial swelling. isolated mouse mitochondria, Ca2+ swelling absorbance, 30 min. inhibition, % at 10 µM. 360,000 tested, 1.4% active;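 active = inhibition of 50% or more, scaled per plate between neutral and stimulator controls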;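 also: 0% = DMSO wells given calcium and 100% = 1 mM EGTA wells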
V-ATPase pHluor = yeast V-ATPase proton transport regulation by pHLuorin; S. cerevisiae, pHLuorin cytosolic pH fluorescence; response, % at 10 µM; 350,000 tested, 0.37% active; AID 504577; in the data active = response mostly above about 7.3%, no sharp cut-off; inactive = mostly below about 5.4%; also: actives read high
B2AR ag = human beta-2 adrenergic receptor agonism by FAP. P07550. Am2.2-beta2AR cells, FAP receptor internalization, flow cytometry. response, % (test concentration not listed). 340,000 tested, 0.43% active;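 active = response above a set limit, near 3 SD of response in nonfluorescent compounds, cut at about 42% in these data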
Target sequence (P07550 whole entry, looked up): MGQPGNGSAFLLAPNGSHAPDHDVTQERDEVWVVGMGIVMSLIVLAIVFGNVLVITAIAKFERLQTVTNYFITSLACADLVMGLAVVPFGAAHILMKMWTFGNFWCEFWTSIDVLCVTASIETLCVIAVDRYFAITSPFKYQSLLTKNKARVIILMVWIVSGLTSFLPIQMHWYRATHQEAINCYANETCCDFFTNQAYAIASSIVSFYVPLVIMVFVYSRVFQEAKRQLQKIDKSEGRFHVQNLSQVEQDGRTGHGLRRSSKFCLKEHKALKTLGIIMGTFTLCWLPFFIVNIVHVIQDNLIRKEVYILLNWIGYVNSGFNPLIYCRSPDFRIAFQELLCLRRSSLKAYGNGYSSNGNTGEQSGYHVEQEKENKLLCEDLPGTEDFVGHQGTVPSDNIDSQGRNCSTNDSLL
Rh123 counter = membrane potential counter-screen of mitochondrial pore inhibitors. AID 624504. isolated mitochondria, Rhodamine 123 fluorescence. inhibition, % at 10 µM. shares compounds with MPTP block. 5,000 tested, 78% active; in the data active = inhibition above about 22%;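 also: 0% = DMSO vehicle and 100% = positive control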
MPTP abs DR = MPTP inhibition, dose response swelling confirmation; shares compounds with MPTP block; isolated mitochondria swelling, absorbance; IC50, µM; 780 tested, 58% active; in the data active = IC50 below about 20 µM
MPTP counter DR = active in counter-screen for permeability transition pore inhibitors; shares compounds with MPTP block; isolated mitochondria counterscreen, fluorescence read-out; IC50, µM; 780 tested, 49% active; AID 651564; in the data active = IC50 below about 80 µM
Numbers without * were called inactive.

CN(c1ccccc1)S(=O)(=O)c1ccc(NC(=S)Nc2ccccc2)cc1 was read as Exocytosis inh -5, T cell HTS 332, rCAG binder 3, MPTP block 96*, V-ATPase pHluor -4, B2AR ag 5 and Rh123 counter 91*.
`CC(=O)c1ccc(Oc2ccc(C(C)=O)cc2)cc1` gave Exocytosis inh 1, T cell HTS 232, rCAG binder -9, MPTP block -1, V-ATPase pHluor 1 and B2AR ag -10.
C=CCN1C(=O)[C@H](CC(=O)NCC23CC4CC(CC(C4)C2)C3)[C@@]2(C(=O)OCC)CCCC=C12 was read as rCAG binder 0.
`CCOc1ccc(Nc2ccnc3cc(Cl)ccc23)cc1` gave Exocytosis inh 0, T cell HTS 269, rCAG binder 3, MPTP block 31, V-ATPase pHluor 5 and B2AR ag 4.
Screening O=C(Nc1ccc(Cc2ccncc2)cc1)c1ccc(Cl)c([N+](=O)[O-])c1 returned Exocytosis inh 0, T cell HTS 418, rCAG binder 1, MPTP block 54*, V-ATPase pHluor 1, B2AR ag 18 and Rh123 counter 75*.
Screening Nc1ccn([C@@H]2O[C@H](C(=O)N3CCN(CCO)CC3)[C@@H](O)[C@H]2O)c(=O)n1 returned rCAG binder 3.
Screening Cc1ccccc1C(=O)N1CCC(Oc2cccnc2)CC1 returned rCAG binder 0.
`Cc1cc(OCC(=O)Nc2ccncc2)ccc1Cl` gave Exocytosis inh -1, T cell HTS 391, rCAG binder -5, MPTP block 98*, V-ATPase pHluor 1, B2AR ag -6 and Rh123 counter 88*.
CCOC(=O)COc1ccc(S(=O)(=O)NCc2ccncc2)cc1 was read as Exocytosis inh -2, T cell HTS inactive, rCAG binder 0, MPTP block 88*, V-ATPase pHluor -3, B2AR ag 9 and Rh123 counter 86*.
For C#CCN1C(C(=O)OC)CN(CCCCCC)CCS1(=O)=O (configuration not stated) the results were rCAG binder -1.
For Cc1cccc(Cn2cc(COC(=O)Nc3ccc(F)cc3)nn2)c1 the results were rCAG binder 0.
Screening Nc1ccccc1N=Cc1ccc(-c2cccc(Cl)c2)o1 returned Exocytosis inh 96*, T cell HTS 207, rCAG binder 20, MPTP block 67*, V-ATPase pHluor -2, B2AR ag -5 and Rh123 counter 66*.
O=S(=O)(c1ccc(Cl)c(NC(=S)N/N=C/c2c(F)cccc2F)c1)N1CCOCC1 was read as Exocytosis inh -3, T cell HTS 217, rCAG binder 12, MPTP block 57*, V-ATPase pHluor 1, B2AR ag 9 and Rh123 counter 47*.
`O=C(Nc1cc(Sc2ccccn2)cc([N+](=O)[O-])c1)c1cccc(Cl)c1` gave Exocytosis inh -3, T cell HTS 272, rCAG binder 16, MPTP block 95*, V-ATPase pHluor -2, B2AR ag -7 and Rh123 counter 76*.
`Cc1cc(=O)n(C)c(=O)n1CCCCCCOc1cccc([N+](=O)[O-])c1` gave Exocytosis inh -3, T cell HTS 387, rCAG binder -5, MPTP block 57*, V-ATPase pHluor -4, B2AR ag 1 and Rh123 counter 21*.
O=C(c1ccc(F)cc1)c1cnc(Nc2ccccc2)s1 was read as Exocytosis inh 1, T cell HTS 150, rCAG binder 4, MPTP block 0, V-ATPase pHluor 2 and B2AR ag -4.
For CCc1ccc(OC)c(S(=O)(=O)Nc2ccc(Cc3ccncc3)cc2)c1 the results were Exocytosis inh 20, T cell HTS 160, rCAG binder -1, MPTP block 79*, V-ATPase pHluor -2, B2AR ag -8 and Rh123 counter 83*.
For CCCC1C(c2ccco2)NC(c2ccco2)CC1(C)O (configuration not stated) the results were Exocytosis inh 2, T cell HTS 289, rCAG binder -1, MPTP block 78*, V-ATPase pHluor -1, B2AR ag 3, Rh123 counter 4, MPTP abs DR >100 and MPTP counter DR >80.
Screening COC(=O)[C@H](Cc1ccccc1)N1CC(N2CCCC2)CS1(=O)=O (some centres not stated) returned rCAG binder 3.
CC1CCc2c(C(=O)Nc3ccc(OC(F)(F)F)cc3)csc2C1 (configuration not stated) was read as Exocytosis inh 0, T cell HTS 219, rCAG binder 1, MPTP block 95*, V-ATPase pHluor 0, B2AR ag 1 and Rh123 counter 29*.
`CC[C@H](CCCc1ccc(OC)cc1)CCC(=O)N(c1ccccc1)c1ccccc1` gave rCAG binder 7.
`Cc1ccc2nc(SCc3nc4c(cnn4-c4ccccc4)c(=O)[nH]3)[nH]c2c1` gave Exocytosis inh 2, T cell HTS 332, rCAG binder 6, MPTP block 73*, V-ATPase pHluor -1, B2AR ag 15 and Rh123 counter 85*.
For S=C(Nc1ccc(Br)cc1)Nc1ccc2c(c1)OCCO2 the results were Exocytosis inh -2, T cell HTS 329, rCAG binder 0, MPTP block 81*, V-ATPase pHluor 4, B2AR ag -4 and Rh123 counter 106*.
Screening Clc1ccc(-c2nnc(SCc3cccc4ccccc34)n2Cc2ccco2)cc1 returned rCAG binder 6.
For O=C1c2cccc(OCC(=O)N3CCCc4ccccc43)c2CCN1Cc1cccnc1 the results were Exocytosis inh 1, T cell HTS 164, rCAG binder -7, MPTP block 82*, V-ATPase pHluor 1, B2AR ag 7 and Rh123 counter 34*.

Screens: PubChem, several laboratories
